Laboratory results: the M2OR odorant receptor database

Experiments:
Conditions in all cases: stereoisomer not certain
UniProt Q8VGC6 = target: T1, UniProt Q8VGC6
T1 sequence (whole entry): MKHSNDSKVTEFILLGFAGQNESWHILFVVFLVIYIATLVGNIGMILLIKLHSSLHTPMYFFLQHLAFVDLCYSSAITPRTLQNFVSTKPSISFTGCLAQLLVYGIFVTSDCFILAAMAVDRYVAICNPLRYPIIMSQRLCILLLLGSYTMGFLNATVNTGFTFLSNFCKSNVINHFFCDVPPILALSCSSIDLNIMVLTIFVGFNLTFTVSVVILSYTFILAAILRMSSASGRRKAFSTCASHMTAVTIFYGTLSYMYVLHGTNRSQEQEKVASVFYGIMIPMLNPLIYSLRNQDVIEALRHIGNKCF
Procedure, shortened: (§1)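 Assay methods differ from source to source, frequently being transient luciferase assays in mammalian cell lines. For each receptor–molecule pair, the label responsive (active) applies when the original authors judged the measured signal statistically different from baseline, and non-responsive (inactive) applies otherwise.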

UniProt Q8VGD7 = target: T2, UniProt Q8VGD7
T2 sequence (whole entry): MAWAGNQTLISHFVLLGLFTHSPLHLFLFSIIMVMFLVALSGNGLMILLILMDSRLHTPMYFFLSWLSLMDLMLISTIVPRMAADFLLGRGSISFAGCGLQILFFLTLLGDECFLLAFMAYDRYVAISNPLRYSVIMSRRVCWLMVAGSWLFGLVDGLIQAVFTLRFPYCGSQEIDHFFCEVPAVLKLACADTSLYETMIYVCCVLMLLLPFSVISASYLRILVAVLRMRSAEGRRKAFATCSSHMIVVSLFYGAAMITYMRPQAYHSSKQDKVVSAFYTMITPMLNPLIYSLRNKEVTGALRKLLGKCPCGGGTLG
Procedure, shortened: as §1

UniProt Q8VGH1 = target: T3, UniProt Q8VGH1
T3 sequence (whole entry): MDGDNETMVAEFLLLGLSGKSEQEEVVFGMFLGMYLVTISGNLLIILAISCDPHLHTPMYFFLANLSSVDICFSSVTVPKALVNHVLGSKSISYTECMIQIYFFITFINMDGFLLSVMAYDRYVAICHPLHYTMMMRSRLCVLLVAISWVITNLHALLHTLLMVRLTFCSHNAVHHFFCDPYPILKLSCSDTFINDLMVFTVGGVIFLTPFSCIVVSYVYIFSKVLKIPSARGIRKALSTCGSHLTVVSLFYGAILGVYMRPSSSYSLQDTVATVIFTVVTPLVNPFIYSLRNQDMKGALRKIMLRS
Procedure, shortened: as §1

UniProt Q8VGJ1 = target: T4, UniProt Q8VGJ1
T4 sequence (whole entry): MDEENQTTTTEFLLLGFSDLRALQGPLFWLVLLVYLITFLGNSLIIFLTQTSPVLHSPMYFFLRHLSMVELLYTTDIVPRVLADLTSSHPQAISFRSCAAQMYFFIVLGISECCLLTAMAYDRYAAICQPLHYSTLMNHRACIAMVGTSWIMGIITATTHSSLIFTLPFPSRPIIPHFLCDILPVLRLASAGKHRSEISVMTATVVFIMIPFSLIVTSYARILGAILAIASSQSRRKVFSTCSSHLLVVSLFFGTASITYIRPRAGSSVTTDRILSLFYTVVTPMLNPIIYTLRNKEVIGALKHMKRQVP
Procedure, shortened: as §1

UniProt Q8VGJ3 = target: T5, UniProt Q8VGJ3
T5 sequence (whole entry): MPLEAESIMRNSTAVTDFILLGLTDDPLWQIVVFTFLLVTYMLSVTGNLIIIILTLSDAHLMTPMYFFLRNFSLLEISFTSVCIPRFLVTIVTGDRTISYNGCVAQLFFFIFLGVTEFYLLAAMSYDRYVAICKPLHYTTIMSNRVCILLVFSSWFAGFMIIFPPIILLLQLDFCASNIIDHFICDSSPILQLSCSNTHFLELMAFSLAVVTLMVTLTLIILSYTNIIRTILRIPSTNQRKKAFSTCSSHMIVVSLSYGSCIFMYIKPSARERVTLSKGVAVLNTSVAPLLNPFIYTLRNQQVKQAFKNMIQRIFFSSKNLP
Procedure, shortened: as §1

UniProt Q8VGJ5 = target: T6, UniProt Q8VGJ5
T6 sequence (whole entry): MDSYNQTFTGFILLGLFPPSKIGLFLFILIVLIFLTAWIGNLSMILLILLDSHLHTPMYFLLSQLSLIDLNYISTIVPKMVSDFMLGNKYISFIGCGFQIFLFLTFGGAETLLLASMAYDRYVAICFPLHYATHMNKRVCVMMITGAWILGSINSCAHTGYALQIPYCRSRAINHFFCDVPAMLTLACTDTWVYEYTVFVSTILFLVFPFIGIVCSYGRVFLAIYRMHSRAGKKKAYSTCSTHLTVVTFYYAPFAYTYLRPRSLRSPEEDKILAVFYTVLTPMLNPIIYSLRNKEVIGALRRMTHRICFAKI
Procedure, shortened: as §1

UniProt Q8VGL0 = target: T7, UniProt Q8VGL0
T7 sequence (whole entry): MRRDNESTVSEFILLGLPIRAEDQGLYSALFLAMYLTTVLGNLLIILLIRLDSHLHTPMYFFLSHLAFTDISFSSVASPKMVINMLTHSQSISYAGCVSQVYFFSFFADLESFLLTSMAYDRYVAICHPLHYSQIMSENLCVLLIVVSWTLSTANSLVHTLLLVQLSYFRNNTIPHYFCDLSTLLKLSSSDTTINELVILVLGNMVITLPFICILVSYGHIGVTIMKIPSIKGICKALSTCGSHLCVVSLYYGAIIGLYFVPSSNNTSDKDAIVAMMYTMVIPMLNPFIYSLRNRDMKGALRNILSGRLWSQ
Procedure, shortened: as §1

UniProt Q8VGL7 = target: T8, UniProt Q8VGL7
T8 sequence (whole entry): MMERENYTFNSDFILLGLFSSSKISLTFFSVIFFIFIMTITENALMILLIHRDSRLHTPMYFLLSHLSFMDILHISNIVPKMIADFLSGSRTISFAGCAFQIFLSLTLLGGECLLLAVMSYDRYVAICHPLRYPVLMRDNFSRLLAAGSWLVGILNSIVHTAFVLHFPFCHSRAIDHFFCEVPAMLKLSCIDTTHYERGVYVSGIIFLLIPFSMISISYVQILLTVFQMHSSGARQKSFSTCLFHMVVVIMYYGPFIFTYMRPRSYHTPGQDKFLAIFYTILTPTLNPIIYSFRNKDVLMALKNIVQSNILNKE
Procedure, shortened: as §1

UniProt Q8VGM2 = target: T9, UniProt Q8VGM2
T9 sequence (whole entry): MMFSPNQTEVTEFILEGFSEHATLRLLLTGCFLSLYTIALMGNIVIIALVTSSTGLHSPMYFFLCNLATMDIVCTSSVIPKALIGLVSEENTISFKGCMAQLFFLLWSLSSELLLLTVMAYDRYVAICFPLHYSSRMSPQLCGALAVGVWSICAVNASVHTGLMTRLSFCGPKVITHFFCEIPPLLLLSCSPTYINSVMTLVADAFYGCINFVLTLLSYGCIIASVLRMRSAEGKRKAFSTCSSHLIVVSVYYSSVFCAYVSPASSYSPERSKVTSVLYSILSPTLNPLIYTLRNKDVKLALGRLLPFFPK
Procedure, shortened: as §1

UniProt Q8VGP6 = target: T10, UniProt Q8VGP6
T10 sequence (whole entry): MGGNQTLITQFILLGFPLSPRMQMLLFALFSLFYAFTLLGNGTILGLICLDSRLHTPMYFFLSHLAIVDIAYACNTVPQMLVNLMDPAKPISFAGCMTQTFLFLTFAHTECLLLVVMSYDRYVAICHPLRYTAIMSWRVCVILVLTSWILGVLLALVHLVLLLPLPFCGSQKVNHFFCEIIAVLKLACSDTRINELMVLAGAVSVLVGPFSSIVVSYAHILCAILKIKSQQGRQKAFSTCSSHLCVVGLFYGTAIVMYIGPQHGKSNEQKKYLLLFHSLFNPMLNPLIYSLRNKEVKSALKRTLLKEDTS
Procedure, shortened: as §1

UniProt Q8VGQ3 = target: T11, UniProt Q8VGQ3
T11 sequence (whole entry): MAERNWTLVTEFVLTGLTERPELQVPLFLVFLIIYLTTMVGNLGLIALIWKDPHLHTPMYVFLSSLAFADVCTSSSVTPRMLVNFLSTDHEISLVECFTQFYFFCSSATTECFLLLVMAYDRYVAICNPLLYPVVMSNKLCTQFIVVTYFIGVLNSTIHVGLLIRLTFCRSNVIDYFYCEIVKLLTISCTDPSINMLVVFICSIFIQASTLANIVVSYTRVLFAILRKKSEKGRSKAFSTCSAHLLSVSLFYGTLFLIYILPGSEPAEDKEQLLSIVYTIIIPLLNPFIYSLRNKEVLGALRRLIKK
Procedure, shortened: as §1

UniProt Q8VGT4 = target: T12, UniProt Q8VGT4
T12 sequence (whole entry): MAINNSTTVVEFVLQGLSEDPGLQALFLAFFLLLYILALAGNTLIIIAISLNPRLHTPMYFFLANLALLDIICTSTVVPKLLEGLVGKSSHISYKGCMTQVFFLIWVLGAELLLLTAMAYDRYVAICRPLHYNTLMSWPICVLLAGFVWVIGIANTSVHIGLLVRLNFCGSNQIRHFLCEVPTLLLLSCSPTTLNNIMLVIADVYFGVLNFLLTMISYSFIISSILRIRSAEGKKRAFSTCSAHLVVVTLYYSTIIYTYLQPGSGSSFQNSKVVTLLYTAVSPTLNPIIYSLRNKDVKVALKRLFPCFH
Procedure, shortened: as §1

UniProt Q8VGU3 = target: T13, UniProt Q8VGU3
T13 sequence (whole entry): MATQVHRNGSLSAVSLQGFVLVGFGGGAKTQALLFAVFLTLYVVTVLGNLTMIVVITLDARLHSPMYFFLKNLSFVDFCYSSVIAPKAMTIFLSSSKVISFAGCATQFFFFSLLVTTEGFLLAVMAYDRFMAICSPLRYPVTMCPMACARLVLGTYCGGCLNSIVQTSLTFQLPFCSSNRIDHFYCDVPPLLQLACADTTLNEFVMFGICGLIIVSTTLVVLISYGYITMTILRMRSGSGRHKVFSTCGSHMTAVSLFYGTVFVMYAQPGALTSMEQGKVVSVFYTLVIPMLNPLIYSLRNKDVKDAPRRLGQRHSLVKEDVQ
Procedure, shortened: as §1

UniProt Q8VGV1 = target: T14, UniProt Q8VGV1
T14 sequence (whole entry): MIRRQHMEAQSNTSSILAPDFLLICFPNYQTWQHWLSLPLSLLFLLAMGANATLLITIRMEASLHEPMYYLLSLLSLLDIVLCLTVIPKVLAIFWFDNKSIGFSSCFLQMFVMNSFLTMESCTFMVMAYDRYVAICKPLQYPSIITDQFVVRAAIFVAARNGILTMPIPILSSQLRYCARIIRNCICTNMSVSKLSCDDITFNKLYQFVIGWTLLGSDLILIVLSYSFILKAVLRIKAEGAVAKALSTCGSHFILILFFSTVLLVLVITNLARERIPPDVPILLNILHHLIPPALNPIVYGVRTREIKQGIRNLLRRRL
Procedure, shortened: as §1

UniProt Q8VGV7 = target: T15, UniProt Q8VGV7
T15 sequence (whole entry): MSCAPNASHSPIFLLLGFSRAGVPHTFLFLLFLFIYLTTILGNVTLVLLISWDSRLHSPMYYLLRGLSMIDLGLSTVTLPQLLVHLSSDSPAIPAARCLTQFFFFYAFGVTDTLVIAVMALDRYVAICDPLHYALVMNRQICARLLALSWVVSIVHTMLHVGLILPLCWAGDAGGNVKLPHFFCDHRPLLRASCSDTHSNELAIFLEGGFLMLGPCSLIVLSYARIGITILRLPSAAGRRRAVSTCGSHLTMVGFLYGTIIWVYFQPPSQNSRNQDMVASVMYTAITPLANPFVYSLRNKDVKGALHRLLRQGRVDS
Procedure, shortened: as §1

UniProt Q8VGX3 = target: T16, UniProt Q8VGX3
T16 sequence (whole entry): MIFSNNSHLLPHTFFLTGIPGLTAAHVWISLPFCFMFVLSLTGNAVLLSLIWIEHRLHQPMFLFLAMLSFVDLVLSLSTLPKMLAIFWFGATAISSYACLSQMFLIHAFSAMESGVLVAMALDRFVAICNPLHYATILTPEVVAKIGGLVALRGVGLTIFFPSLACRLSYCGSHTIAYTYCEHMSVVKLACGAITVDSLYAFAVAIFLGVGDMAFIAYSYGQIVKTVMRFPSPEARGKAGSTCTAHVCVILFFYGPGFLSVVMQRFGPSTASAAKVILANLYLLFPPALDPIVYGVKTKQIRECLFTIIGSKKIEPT
Procedure, shortened: as §1

UniProt Q8VGX5 = target: T17, UniProt Q8VGX5
T17 sequence (whole entry): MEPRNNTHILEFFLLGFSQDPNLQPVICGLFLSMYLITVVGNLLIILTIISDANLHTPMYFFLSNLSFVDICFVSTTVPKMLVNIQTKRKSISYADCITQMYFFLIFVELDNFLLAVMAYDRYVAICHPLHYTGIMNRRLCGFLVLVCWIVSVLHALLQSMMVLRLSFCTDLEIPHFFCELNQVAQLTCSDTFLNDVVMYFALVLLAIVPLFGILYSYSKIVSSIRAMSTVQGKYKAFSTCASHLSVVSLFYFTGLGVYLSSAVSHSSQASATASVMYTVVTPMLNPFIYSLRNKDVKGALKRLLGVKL
Procedure, shortened: as §1

Measured: odorant receptor agonist call

CC1=CCC2CC1C2(C)C (stereo unspecified)
inactive: UniProt Q8VGC6

CCCC(=O)C(C)=O
inactive: all assays above

Cc1nccnc1C
inactive: UniProt Q8VGC6

CCC(=O)O
inactive: all assays above
